pIC50: −log10 of the molar value. In brackets after ≈: the same amount, converted by molar mass.
Key:
[1] = test system: PC-3; experiment: Cytotoxicity against human PC3 cells assessed as decrease in cell viability after 24 hrs by MTT assay; assay type: functional, cell-based; details: PC-3, 24 h
Procedure, shortened: (§1)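 Cell viability by MTT after 24 h compound exposure; curcumin as standard. IC50 in µM from three independent experiments, expressed as mean ± SE.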

[2] = test system: HEK293; experiment: Cytotoxicity against human HEK293 cells assessed as decrease in cell viability after 24 hrs by MTT assay; assay type: cell-based; details: HEK293, 24 h; procedure, shortened: as §1
[3] = test system: MCF7; experiment: Cytotoxicity against human MCF7 cells assessed as decrease in cell viability after 24 hrs by MTT assay; assay type: functional, cell-based; details: MCF7, 24 h; procedure, shortened: as §1
[4] = test system: 4T1; experiment: Cytotoxicity against mouse 4T1 cells assessed as decrease in cell viability after 24 hrs by MTT assay; assay type: functional, cell-based; details: 4T1, 24 h; procedure, shortened: as §1
[5] = test system: DU-145; experiment: Potency index, ratio of curcumin IC50 to compound IC50 in human DU145 cells; assay type: functional
Procedure, shortened: (§2)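 IC50 came from an MTT viability assay after 24 h compound exposure, with curcumin run as the standard. Values are mean ± SE of three independent experiments. The index is the curcumin IC50 divided by the compound IC50 in the same cell line.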

[6] = test system: MDA-MB-231; experiment: Potency index, ratio of curcumin IC50 to compound IC50 in human MDA-MB-231 cells; assay type: functional; procedure, shortened: as §2
[7] = test system: 4T1; experiment: Potency index, ratio of curcumin IC50 to compound IC50 in mouse 4T1 cells; assay type: functional; procedure, shortened: as §2
[8] = test system: DU-145; experiment: Cytotoxicity against human DU145 cells assessed as decrease in cell viability after 24 hrs by MTT assay; assay type: functional, cell-based; details: DU-145, 24 h; procedure, shortened: as §1
[9] = test system: MDA-MB-231; experiment: Cytotoxicity against human MDA-MB-231 cells assessed as decrease in cell viability after 24 hrs by MTT assay; assay type: functional, cell-based; details: MDA-MB-231, 24 h; procedure, shortened: as §1
[10] = test system: PC-3; experiment: Potency index, ratio of curcumin IC50 to compound IC50 in human PC3 cells; assay type: functional; procedure, shortened: as §2
[11] = Intrinsic clearance in liver microsomes (unknown origin) assessed per mg of protein in presence of NADPH by UPLC analysis; assay type: ADME, Microsome
[12] = Intrinsic hepatic clearance in liver microsomes (unknown origin) assessed per mg of protein in presence of NADPH by UPLC analysis; assay type: ADME, Microsome; details: read-out: CLH (converted)
[13] = Half life in liver microsomes (unknown origin) in presence of NADPH by UPLC analysis; assay type: ADME, Microsome
[14] = Solubility of the compound in distilled water after 24 hrs by HPLC based shake flask method; assay type: physicochemical
[15] = Elimination rate constant in liver microsomes (unknown origin) assessed as compound remaining measured up to 60 mins by UPLC analysis; assay type: ADME, Microsome
[16] = Drug metabolism in liver microsomes (unknown origin) assessed as compound remaining after 5 mins in presence of NADPH by UPLC analysis; assay type: ADME, Microsome; details: read-out: Drug metabolism
Procedure, shortened: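 Microsomal metabolic stability; percentage of compound remaining intact measured after 5 min incubation in presence of microsomes.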

[17] = test system: PC-3; experiment: Induction of mitochondrial membrane depolarization in human PC3 cells at 3 uM after 24 hrs by JC-1 staining based flow cytometry (reference value: 4.51%); assay type: functional
[18] = test system: MCF7; experiment: Induction of mitochondrial membrane depolarization in human MCF7 cells at 10 uM after 24 hrs by JC-1 staining based flow cytometry (reference value: 11%); assay type: functional

SMILES	pIC50 [1]	pIC50 [2]	pIC50 [3]	pIC50 [4]	Ratio IC50 [5]	Ratio IC50 [6]	Ratio IC50 [7]	pIC50 [8]	pIC50 [9]	Ratio IC50 [10]	CLint [11] [µL/min/mg]	CLint scaled [12] [L/h/kg]	half-life [13] [min]	solubility thermodynamic at 24 h [14] [µg/mL]	k el at 1 h [15] [s⁻¹]	remaining at 5 min [16] [%]	Activity [17] [%]	Activity [18] [%]
COc1ccc(/C=C2\CN(Cc3cn(Cc4ccccc4F)nn3)C/C(=C\c3ccc(OC)cc3)C2=O)cc1	4.40	< 4.00	≤ 4.00	4.40	≤ 9.5	<=8.3	<=9.3	4.49	4.17	–	–	–	–	–	–	–	–	–
O=C1/C(=C/c2ccccc2F)CN(Cc2cn(Cc3ccccc3F)nn2)C/C1=C\c1ccccc1F	4.71	4.39	5.22	5.19	≤ 9.5	<=8.3	<=9.3	4.97	4.80	<=5.7	–	–	–	–	–	–	–	–
O=C1/C(=C/c2ccccc2F)CN(Cc2cn(Cc3cccc(Cl)c3)nn2)C/C1=C\c1ccccc1F	5.17	4.48	4.92	5.21	≤ 9.5	<=8.3	<=9.3	5.37	4.92	<=5.7	–	–	–	–	–	–	–	–
O=C1/C(=C/c2ccccc2F)CN(C(=S)SCc2cn(Cc3ccccc3F)nn2)C/C1=C\c1ccccc1F	< 4.10	–	4.29	4.51	–	<=8.3	<=9.3	< 4.10	4.24	–	–	–	–	–	–	–	–	–
O=C1/C(=C/c2ccccc2F)CN(Cc2cn(Cc3ccccc3Cl)nn2)C/C1=C\c1ccccc1F	5.15	4.48	5.00	5.28	≤ 9.5	<=8.3	<=9.3	5.12	4.78	<=5.7	–	–	–	–	–	–	–	–
COc1ccc(/C=C2\CN(Cc3cn(Cc4ccccc4Cl)nn3)C/C(=C\c3ccc(OC)cc3)C2=O)cc1	4.44	–	< 4.00	4.94	≤ 9.5	–	<=9.3	4.75	< 4.00	<=5.7	–	–	–	–	–	–	–	–
Cc1ccc(/C=C2\CN(Cc3cn(Cc4ccccc4Cl)nn3)C/C(=C\c3ccc(C)cc3)C2=O)cc1	5.05	4.04	4.18	4.63	≤ 9.5	<=8.3	<=9.3	4.98	4.54	<=5.7	–	–	–	–	–	–	–	–
COc1cc(/C=C/C(=O)CC(=O)/C=C/c2ccc(O)c(OC)c2)ccc1O [CURCUMIN]	4.41	4.03	4.08	4.31	–	–	–	4.39	4.12	–	101	182	13.7	0.06 (≈ 0.163 µM)	0.00085	45	–	–
COC(=O)Nc1nc2cc(C(=O)c3cccs3)ccc2[nH]1 [NOCODAZOLE]	5.60	5.29	6.38	5.89	–	–	–	5.66	5.96	–	–	–	–	–	–	–	–	–
O=C1/C(=C/c2ccccc2F)CN(C(=S)SCc2cn(Cc3ccc(F)cc3)nn2)C/C1=C\c1ccccc1F	< 4.10	4.29	4.24	5.00	–	<=8.3	<=9.3	4.45	4.23	–	–	–	–	–	–	–	–	–
Cc1ccc(/C=C2\CN(C(=S)SCc3cn(Cc4cccc(Cl)c4)nn3)C/C(=C\c3ccc(C)cc3)C2=O)cc1	< 4.10	–	< 4.00	4.27	–	–	–	< 4.10	4.08	–	–	–	–	–	–	–	–	–
O=C1/C(=C/c2ccccc2F)CN(C(=S)SCc2cn(Cc3cccc(Cl)c3)nn2)C/C1=C\c1ccccc1F	4.10	–	< 4.00	< 4.00	–	–	–	< 4.10	< 4.00	–	–	–	–	–	–	–	–	–
Cc1ccc(/C=C2\CN(C(=S)SCc3cn(Cc4ccccc4Cl)nn3)C/C(=C\c3ccc(C)cc3)C2=O)cc1	< 4.10	–	< 4.00	4.31	–	–	<=9.3	< 4.10	4.03	–	–	–	–	–	–	–	–	–
O=c1[nH]cc(F)c(=O)[nH]1 [FLUOROURACIL]	4.88	4.40	–	4.64	–	–	–	4.62	4.72	–	–	–	–	–	–	–	–	–
COc1cccc2c1C(=O)c1c(O)c3c(c(O)c1C2=O)C[C@@](O)(C(=O)CO)C[C@@H]3O[C@H]1C[C@H](N)[C@H](O)[C@H](C)O1 [DOXORUBICIN]	–	5.14	–	6.00	–	–	–	5.80	5.80	–	–	–	–	–	–	–	–	–
N#CC(C#N)=NNc1cccc(Cl)c1 [CARBONYL CYANIDE M-CHLOROPHENYLHYDRAZONE]	–	–	–	–	–	–	–	–	–	–	–	–	–	–	–	–	35.82	86.65
COc1ccc(/C=C2\CN(Cc3cn(Cc4cccc(Cl)c4)nn3)C/C(=C\c3ccc(OC)cc3)C2=O)cc1	4.49	< 4.00	4.00	4.25	≤ 9.5	–	–	4.81	4.01	<=5.7	–	–	–	–	–	–	–	–
O=C1/C(=C/c2ccccc2F)CN(C(=S)SCc2cn(Cc3ccccc3Cl)nn2)C/C1=C\c1ccccc1F	< 4.10	–	4.10	4.36	–	–	<=9.3	4.33	4.00	–	–	–	–	–	–	–	–	–
Cc1ccc(/C=C2\CN(C(=S)SCc3cn(Cc4ccccc4F)nn3)C/C(=C\c3ccc(C)cc3)C2=O)cc1	< 4.10	–	< 4.00	4.55	–	–	<=9.3	4.10	4.04	–	–	–	–	–	–	–	–	–
COc1ccc(/C=C2\CN(Cc3cn(Cc4ccc(F)cc4)nn3)C/C(=C\c3ccc(OC)cc3)C2=O)cc1	4.17	–	< 4.00	4.31	–	<=8.3	<=9.3	4.23	4.15	–	–	–	–	–	–	–	–	–
Cc1ccc(/C=C2\CN(Cc3cn(Cc4cccc(Cl)c4)nn3)C/C(=C\c3ccc(C)cc3)C2=O)cc1	4.53	4.13	5.00	4.53	≤ 9.5	<=8.3	<=9.3	4.48	5.05	<=5.7	–	–	–	–	–	–	–	–
COc1ccc(/C=C2\CN(C(=S)SCc3cn(Cc4cccc(Cl)c4)nn3)C/C(=C\c3ccc(OC)cc3)C2=O)cc1	< 4.10	< 4.00	4.49	4.16	–	<=8.3	–	< 4.10	4.49	–	–	–	–	–	–	–	–	–
COc1ccc(/C=C2\CN(C(=S)SCc3cn(Cc4ccccc4Cl)nn3)C/C(=C\c3ccc(OC)cc3)C2=O)cc1	4.22	–	< 4.00	< 4.00	–	–	–	< 4.10	< 4.00	–	–	–	–	–	–	–	–	–
Cc1ccc(/C=C2\CN(C(=S)SCc3cn(Cc4ccc(F)cc4)nn3)C/C(=C\c3ccc(C)cc3)C2=O)cc1	4.34	–	4.09	4.53	≤ 9.5	<=8.3	<=9.3	4.41	4.34	–	–	–	–	–	–	–	–	–
COc1ccc(/C=C2\CN(C(=S)SCc3cn(Cc4ccccc4F)nn3)C/C(=C\c3ccc(OC)cc3)C2=O)cc1	4.50	–	4.10	4.30	–	–	–	4.26	< 4.00	<=5.7	–	–	–	–	–	–	–	–
COc1ccc(/C=C2\CN(C(=S)SCc3cn(Cc4ccc(F)cc4)nn3)C/C(=C\c3ccc(OC)cc3)C2=O)cc1	4.34	–	< 4.00	< 4.00	–	–	–	4.13	< 4.00	–	–	–	–	–	–	–	–	–
Cc1ccc(/C=C2\CN(Cc3cn(Cc4ccc(F)cc4)nn3)C/C(=C\c3ccc(C)cc3)C2=O)cc1	4.18	–	4.54	4.24	–	<=8.3	–	4.30	4.57	–	–	–	–	–	–	–	–	–

Reference: ChEMBL document CHEMBL4477254, “Synthesis and biological evaluation of some novel triazole hybrids of curcumin mimics and their selective anticancer activity against breast and prostate cancer cell lines” (Bioorg Med Chem Lett, 2016)
